Laboratory results reported in ChEMBL document CHEMBL4411315, “Discovery of Novel Dual Histone Deacetylase and Mammalian Target of Rapamycin Target Inhibitors as a Promising Strategy for Cancer Therapy” (J Med Chem, 2019).

How the values were obtained:
HCT-116 [1] = assay: Antiproliferative activity against human HCT116 cells after 72 hrs by MTT assay; format: functional, cell-based; conditions: HCT-116, 72 h
Raji = assay: Antiproliferative activity against human Raji cells after 72 hrs by MTT assay; format: functional, cell-based
Procedure, shortened: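 Log-phase cells were plated at 10000-15000 per well and exposed to serial concentrations after 24 h for 72 h. Read-out was MTT for 1-3 h, then 20% SDS overnight and absorbance at 570 nm. IC50 was calculated from growth versus untreated control, as mean ± SEM of at least three independent experiments.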

MM1.S = assay: Antiproliferative activity against human MM1S cells after 72 hrs by MTT assay; format: functional, cell-based
MCF7 = assay: Antiproliferative activity against human MCF7 cells after 72 hrs by MTT assay; format: functional, cell-based; conditions: MCF7, 72 h
[2] = biological target: PI3-kinase p110-alpha/p85-alpha (Homo sapiens) (UniProt P27986+P42336); assay: Inhibition of recombinant human full length N-terminal His-tagged/untagged p110alpha/p85alpha expressed in baculovirus expression system at 500 nM using PIP2 as substrate after 1 hr by Kinase-Glo reagent-based assay relative to control
[3] = biological target: Serine/threonine-protein kinase mTOR (Homo sapiens, UniProt P42345); assay: Inhibition of recombinant N-terminal FLAG-tagged human mTOR (1362 to end residues) at 500 nM using ULight-4E-BP1 (Thr37/46) peptide as substrate after 1 hr by fluorescence assay relative to control
MV4-11 = assay: Antiproliferative activity against human MV4-11 cells after 72 hrs by MTT assay; format: functional, cell-based; conditions: MV4-11, 72 h
OCI-AML2 = assay: Antiproliferative activity against human OCI-AML2 cells after 72 hrs by MTT assay; format: functional, cell-based; conditions: OCI-AML2, 72 h
OCI-AML-3 = assay: Antiproliferative activity against human OCI-AML3 cells after 72 hrs by MTT assay; format: functional, cell-based; conditions: OCI-AML-3, 72 h
HCT-116 [4] = assay: Antiproliferative activity against human HCT116 cells at 5 uM after 72 hrs by MTT assay relative to control; format: functional; conditions: HCT-116, 72 h
Procedure, shortened: (§1)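 HCT116 cells were grown in DMEM and Ramos cells in RPMI 1640, each with 10% FBS and penicillin/streptomycin, at 37 °C in 5% CO2. Log-phase cells were seeded at 10000-15000 per well and dosed after 24 h at 5 or 0.5 μM for 72 h. MTT was added for 1-3 h, followed by 20% SDS overnight, and A570 was read. Percent inhibition is relative to untreated control, as the mean of at least two experiments.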

HCT-116 [5] = assay: Antiproliferative activity against human HCT116 cells at 0.5 uM after 72 hrs by MTT assay relative to control; format: functional; conditions: HCT-116, 72 h; procedure, shortened: as §1
Ramos [6] = assay: Antiproliferative activity against human Ramos cells at 5 uM after 72 hrs by MTT assay relative to control; format: functional; procedure, shortened: as §1
Ramos [7] = assay: Antiproliferative activity against human Ramos cells at 0.5 uM after 72 hrs by MTT assay relative to control; format: functional; procedure, shortened: as §1

What does the source list for `Cc1ccc(NC(=O)Nc2ccc(-c3nc(N4CCOCC4)c4cnn(CCCCCCC(=O)NO)c4n3)cc2)cc1`?
IC50 (HCT-116 [1]): 26.1 nM; IC50 (Raji): 22.1 nM; IC50 (MM1.S): 24.7 nM

`O=C(CCCCCCn1ncc2c(N3CCOCC3)nc(-c3cc[nH]c3)nc21)NO` was tested. Which IC50 (HCT-116 [1]) did it give?
Its IC50 is 107 nM.

And the IC50 (Raji)?
Its IC50 is 15.3 nM.

And the IC50 (MCF7)?
Its IC50 is 180 nM.

What about the IC50 (MM1.S) of the same molecule?
Its IC50 is 52.3 nM.

What about the inhibition [2] of the same molecule?
Its inhibition is -3.8%.

What about the inhibition [3] of the same molecule?
The inhibition was 85%.

What does the source list for `CCCCNC(=O)Nc1ccc(-c2nc(N3CCOCC3)c3cnn(CCCCCCC(=O)NO)c3n2)cc1`?
IC50 (HCT-116 [1]): 33.9 nM; IC50 (Raji): 19.1 nM; IC50 (MM1.S): 15.3 nM; IC50 (MV4-11): 18.3 nM; IC50 (OCI-AML2): 9.71 nM; IC50 (OCI-AML-3): 8.79 nM

Which IC50 (HCT-116 [1]) does the source give for `Cc1cccnc1NC(=O)Nc1ccc(-c2nc(N3CCOCC3)c3cnn(CCCCCCC(=O)NO)c3n2)cc1` here?
The IC50 was 24.6 nM.

And the IC50 (Raji)?
The IC50 was 19 nM.

What about the IC50 (MM1.S) of the same molecule?
The IC50 was 20.2 nM.

What does the source list for `O=C(Cn1ncc2c(N3CCOCC3)nc(N3CCOCC3)nc21)NO`?
inhibition at 5 µM (HCT-116 [4]): 18.1%; inhibition at 0.5 µM (HCT-116 [5]): 3.5%; inhibition at 5 µM (Ramos [6]): 12.4%; inhibition at 0.5 µM (Ramos [7]): 1.1%; inhibition [2]: 5.9%

With `O=C(CCCCCCn1ncc2c(N3CCOCC3)nc(-c3cccnc3)nc21)NO` as the molecule, how does the IC50 (HCT-116 [1]) read?
Its IC50 is 296 nM.

What about the IC50 (Raji) of the same molecule?
Its IC50 is > 500 nM.

And the IC50 (MCF7)?
The IC50 was > 500 nM.

And the IC50 (MM1.S)?
Its IC50 is > 500 nM.

And the inhibition [2]?
The inhibition was -0.1%.

What about the inhibition [3] of the same molecule?
The inhibition was 17%.

`O=C(CCCCCCn1ncc2c(N3CCOCC3)nc(-c3ccc(NC(=O)Nc4ncc(Br)cn4)cc3)nc21)NO` was tested. Which IC50 (HCT-116 [1]) did it give?
Its IC50 is 144 nM.

And the IC50 (Raji)?
The IC50 was 60.8 nM.

What about the IC50 (MM1.S) of the same molecule?
The IC50 was 64.3 nM.

Which results are given for `O=C(CCCCCCn1ncc2c(N3CCOCC3)nc(-c3ccoc3)nc21)NO`?
IC50 (HCT-116 [1]): 34.9 nM; IC50 (Raji): 7.7 nM; IC50 (MCF7): 156 nM; IC50 (MM1.S): 15.6 nM; inhibition [2]: 8.4%; inhibition [3]: 35%

What does the source list for `O=C(CCCCn1ncc2c(N3CCOCC3)nc(N3CCOCC3)nc21)NO`?
inhibition at 5 µM (HCT-116 [4]): 55.8%; inhibition at 0.5 µM (HCT-116 [5]): 22.6%; inhibition at 5 µM (Ramos [6]): 60.2%; inhibition at 0.5 µM (Ramos [7]): 33.3%; inhibition [2]: 15%; inhibition [3]: -5.4%

For `O=C(CCCCCn1ncc2c(N3CCOCC3)nc(N3CCOCC3)nc21)NO`, which inhibition at 5 µM (HCT-116 [4]) is on record?
The inhibition at 5 µM was 92.1%.

What about the inhibition at 0.5 µM (HCT-116 [5]) of the same molecule?
The inhibition at 0.5 µM was 62.4%.

What about the inhibition at 5 µM (Ramos [6]) of the same molecule?
Its inhibition at 5 µM is 94.6%.

And the inhibition at 0.5 µM (Ramos [7])?
The inhibition at 0.5 µM was 69.2%.

What about the inhibition [2] of the same molecule?
The inhibition was 1%.

And the inhibition [3]?
The inhibition was -4.2%.

Which inhibition at 5 µM (HCT-116 [4]) does the source give for `O=C(/C=C/c1ccc(Cn2ncc3c(N4CCOCC4)nc(N4CCOCC4)nc32)cc1)NO` here?
The inhibition at 5 µM was 59.5%.

What about the inhibition at 0.5 µM (HCT-116 [5]) of the same molecule?
The inhibition at 0.5 µM was 12%.

And the inhibition at 5 µM (Ramos [6])?
The inhibition at 5 µM was 98.2%.

And the inhibition at 0.5 µM (Ramos [7])?
The inhibition at 0.5 µM was 16.8%.

What about the inhibition [2] of the same molecule?
The inhibition was -3%.

What about the inhibition [3] of the same molecule?
The inhibition was -5.4%.

Which IC50 (HCT-116 [1]) does the source give for `CCNC(=O)Nc1ccc(-c2nc(N3CCOCC3)c3cnn(CCCCCCC(=O)NO)c3n2)cc1` here?
The IC50 was 61.9 nM.

What about the IC50 (Raji) of the same molecule?
Its IC50 is 19.7 nM.

What about the IC50 (MM1.S) of the same molecule?
Its IC50 is 11.8 nM.

What about the IC50 (MV4-11) of the same molecule?
Its IC50 is 10.4 nM.

What about the IC50 (OCI-AML2) of the same molecule?
The IC50 was 18.4 nM.

What about the IC50 (OCI-AML-3) of the same molecule?
The IC50 was 16.3 nM.

How did the IC50 (HCT-116 [1]) turn out when `CCCNC(=O)Nc1ccc(-c2nc(N3CCOCC3)c3cnn(CCCCCCC(=O)NO)c3n2)cc1` was run?
Its IC50 is 104 nM.

What about the IC50 (Raji) of the same molecule?
The IC50 was 42.5 nM.

What about the IC50 (MM1.S) of the same molecule?
The IC50 was 83.4 nM.

Which results are given for `COc1cccc(NC(=O)Nc2ccc(-c3nc(N4CCOCC4)c4cnn(CCCCCCC(=O)NO)c4n3)cc2)c1`?
IC50 (HCT-116 [1]): > 500 nM; IC50 (Raji): 247 nM; IC50 (MM1.S): 464 nM

How did the inhibition at 5 µM (HCT-116 [4]) turn out when `O=C(CCn1ncc2c(N3CCOCC3)nc(N3CCOCC3)nc21)NO` was run?
Its inhibition at 5 µM is 22.4%.

What about the inhibition at 0.5 µM (HCT-116 [5]) of the same molecule?
The inhibition at 0.5 µM was 6.3%.

What about the inhibition at 5 µM (Ramos [6]) of the same molecule?
Its inhibition at 5 µM is 15.7%.

What about the inhibition at 0.5 µM (Ramos [7]) of the same molecule?
The inhibition at 0.5 µM was 8.5%.

What about the inhibition [2] of the same molecule?
The inhibition was 11%.

What about the inhibition [3] of the same molecule?
Its inhibition is -5%.

How did the IC50 (HCT-116 [1]) turn out when `O=C(CCCCCCn1ncc2c(N3CCOCC3)nc(-c3ccc(NC(=O)N4CCNCC4)cc3)nc21)NO` was run?
The IC50 was 111 nM.

And the IC50 (Raji)?
Its IC50 is 127 nM.

And the IC50 (MM1.S)?
Its IC50 is 126 nM.

And the IC50 (MV4-11)?
Its IC50 is 26.5 nM.

What about the IC50 (OCI-AML2) of the same molecule?
Its IC50 is 32.8 nM.

And the IC50 (OCI-AML-3)?
Its IC50 is 40.1 nM.
